Assay results as given in ChEMBL document CHEMBL1212862, “Role of 2',6'-dimethyl-l-tyrosine (Dmt) in some opioid lead compounds” (Bioorg Med Chem, 2010).

Legend:
[1] = target: Delta-type opioid receptor (Rattus norvegicus, UniProt P33533); experiment: Displacement of [3H]deltorphin 2 from delta opioid receptor in Sprague-Dawley rat brain P2 synaptosomal membrane
Outline: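 Equilibrium incubation 2.5 h at 23 °C. Filtration through glass fibre filters pre-soaked in 0.1% polyethylenimine, then three washes in ice-cold buffered 0.1% BSA. Ki by Cheng–Prusoff.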

[2] = target: Mu-type opioid receptor (Rattus norvegicus, UniProt P33535); experiment: Displacement of [3H]DAMGO from mu opioid receptor in Sprague-Dawley rat brain P2 synaptosomal membrane
Sequence of Mu-type opioid receptor (Rattus norvegicus, UniProt P33535) (P33535 whole entry): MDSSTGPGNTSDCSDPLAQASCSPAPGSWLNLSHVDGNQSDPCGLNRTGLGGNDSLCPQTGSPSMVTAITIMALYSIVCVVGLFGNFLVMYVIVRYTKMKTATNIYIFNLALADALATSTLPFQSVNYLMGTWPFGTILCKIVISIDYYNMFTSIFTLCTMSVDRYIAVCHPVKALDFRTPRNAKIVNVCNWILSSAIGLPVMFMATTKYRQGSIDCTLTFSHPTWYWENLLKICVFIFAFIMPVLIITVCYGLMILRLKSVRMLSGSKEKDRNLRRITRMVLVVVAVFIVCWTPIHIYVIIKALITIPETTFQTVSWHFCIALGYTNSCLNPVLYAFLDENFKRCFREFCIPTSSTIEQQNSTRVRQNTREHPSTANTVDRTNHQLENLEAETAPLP

[3] = target: T1, Delta-type opioid receptor (Mus musculus, UniProt P32300); experiment: Antagonist activity at delta opioid receptor in mouse vas deference; type: functional; settings: read-out: pA2 (converted)
T1 sequence (P32300 whole entry): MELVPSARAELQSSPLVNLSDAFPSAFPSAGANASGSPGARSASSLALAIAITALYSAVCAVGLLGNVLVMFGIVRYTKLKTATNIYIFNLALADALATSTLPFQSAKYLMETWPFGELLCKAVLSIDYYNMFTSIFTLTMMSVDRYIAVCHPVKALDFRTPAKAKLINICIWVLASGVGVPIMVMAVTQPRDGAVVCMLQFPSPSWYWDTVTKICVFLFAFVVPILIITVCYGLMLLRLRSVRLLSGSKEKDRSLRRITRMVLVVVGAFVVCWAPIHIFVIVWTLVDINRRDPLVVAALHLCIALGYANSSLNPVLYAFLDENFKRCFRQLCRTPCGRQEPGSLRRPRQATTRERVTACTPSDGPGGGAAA
Outline: (§1)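 Organ-bath tissue preparations in physiological buffer, pH 7.5, with electrically evoked contractions. Delta antagonism on mouse vas deferens measured against deltorphin II. Mu antagonism on male Hartley guinea pig ileum myenteric plexus longitudinal muscle measured against endomorphin-2. pA2 derived by the Kosterlitz and Watt method.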

[4] = target: T2, Mu-type opioid receptor (Cavia porcellus, UniProt P97266); experiment: Antagonist activity at mu opioid receptor in Hartley guinea pig small intestine; type: functional, tissue-based; settings: read-out: pA2 (converted); outline: as §1
T2 sequence (P97266 whole entry): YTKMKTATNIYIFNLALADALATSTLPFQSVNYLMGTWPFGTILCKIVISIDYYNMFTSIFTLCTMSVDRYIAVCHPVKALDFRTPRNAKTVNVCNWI

[5] = organism: Rattus norvegicus; experiment: Ratio of Ki for Sprague-Dawley rat mu opioid receptor to Ki for Sprague-Dawley rat delta opioid receptor
[6] = target: T1, Delta-type opioid receptor; experiment: Agonist activity at delta opioid receptor in mouse vas deference; type: functional
Outline: (§2)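 Isolated tissue assay in organ baths with balanced salt solution in physiological buffer, pH 7.5. Delta agonism measured on single mouse vas deferens, mu agonism on myenteric plexus longitudinal muscle strips (2–3 cm) from small intestine of male Hartley guinea pigs. Inhibition of electrically evoked contraction; IC50 (nM) from dose-response curves. DPDPE (MVD) and PL017 (GPI) run as internal standards. Mean ± SE of at least four tissue samples.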

[7] = target: T2, Mu-type opioid receptor; experiment: Agonist activity at mu opioid receptor in Hartley guinea pig small intestine; type: functional, tissue-based; outline: as §2

Sequence of Delta-type opioid receptor (Rattus norvegicus, UniProt P33533) (P33533 whole entry): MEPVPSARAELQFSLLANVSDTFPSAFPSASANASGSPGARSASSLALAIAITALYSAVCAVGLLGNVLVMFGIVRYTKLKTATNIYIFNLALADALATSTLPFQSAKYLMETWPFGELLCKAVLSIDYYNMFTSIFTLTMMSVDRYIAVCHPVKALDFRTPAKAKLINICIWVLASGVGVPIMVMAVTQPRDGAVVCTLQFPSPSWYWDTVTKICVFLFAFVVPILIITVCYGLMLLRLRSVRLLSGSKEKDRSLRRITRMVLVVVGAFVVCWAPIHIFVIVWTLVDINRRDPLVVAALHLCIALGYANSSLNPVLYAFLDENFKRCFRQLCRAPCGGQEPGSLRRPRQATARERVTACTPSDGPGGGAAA

SMILES	Ki [1] [nM]	Ki [2] [nM]	Kb [3] [nM]	Kb [4] [nM]	Selectivity ratio [5]	IC50 [6] [nM]	IC50 [7] [nM]
Cc1cc(O)cc(C)c1C[C@@H](C(=O)N1Cc2ccccc2C[C@H]1C(N)=O)N(C)C	0.309	511	0.126	501	1660		
Cc1cc(O)cc(C)c1C[C@@H](C(=O)N1Cc2ccccc2C[C@H]1C(=O)O)N(C)C	0.118			1580	20600		
CN(C)[C@@H](Cc1c(F)cc(O)cc1F)C(=O)N1Cc2ccccc2C[C@H]1C(=O)O	29.2	573			20		
CN(C)[C@@H](Cc1ccc(O)cc1)C(=O)N1Cc2ccccc2C[C@H]1C(N)=O	201	1450			7		
CN(C)[C@@H](Cc1c(F)cc(O)cc1F)C(=O)N1Cc2ccccc2C[C@H]1C(N)=O	176	596			3		
N[C@@H](Cc1c(F)cc(O)cc1F)C(=O)N1Cc2ccccc2C[C@H]1C(=O)NCc1nc2ccccc2[nH]1	1.01	54.5			54	67.3	> 10000
CN(C)[C@@H](Cc1ccc(O)cc1)C(=O)N1Cc2ccccc2C[C@H]1C(=O)O	34.8	1230			35		
N[C@@H](Cc1ccc(O)cc1)C(=O)N1Cc2ccccc2C[C@H]1C(=O)N[C@@H](CC(=O)O)c1nc2ccccc2[nH]1	0.177	684	1.41		3860		
N[C@@H](Cc1c(F)cc(O)cc1F)C(=O)N1Cc2ccccc2C[C@H]1C(=O)N[C@@H](CC(=O)O)c1nc2ccccc2[nH]1	0.162	225	1.12		1390		
N[C@@H](Cc1ccc(O)cc1)C(=O)N1Cc2ccccc2C[C@H]1C(=O)NCc1nc2ccccc2[nH]1	0.913	66.9			73	50.1	4220
